Measured values published in ChEMBL document CHEMBL2434859, “Targeting botulinum A cellular toxicity: a prodrug approach” (J Med Chem, 2013).
pEC50: −log10 of the molar value. The source made the active and inactive calls. The calls are words filed in the database; no cut-off is given here.

Assays:
[1] = Half life in culture media at 10 to 100 uM by LC/MS analysis; type: physicochemical; details: for t1/2: 100 µM
How it was run: (§1)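 Compound at 10–100 μM (1% DMSO) was held in PBS pH 7.4 or neurobasal medium. Aliquots were taken at timed intervals; medium samples were quenched in cold acetonitrile. A deuterated internal standard (1 μM) was added, and samples were read by LC/MS (C8, SIM) against calibration curves. Half-life came from an exponential decay fit.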

[2] = Half life in PBS buffer at 10 to 100 uM by LC/MS analysis; type: physicochemical; how it was run: as §1
[3] = biological target: Botulinum neurotoxin type A (Clostridium botulinum (strain Hall / ATCC 3502 / NCTC 13319 / Type A)) (UniProt P0DPI1); assay: Inhibition of Clostridium botulinum A Hall BoNT LC/A in human induced pluripotent stem cell-derived neurons assessed as inhibition of intracellular SNAP-25 cleavage after 8 hrs by Western blot analysis in presence of 0.01% Tween-80; type: cell-based; details: Clostridium botulinum A str. Hall
Sequence of Botulinum neurotoxin type A (Clostridium botulinum (strain Hall / ATCC 3502 / NCTC 13319 / Type A)) (P0DPI1 2-448 limits assumed): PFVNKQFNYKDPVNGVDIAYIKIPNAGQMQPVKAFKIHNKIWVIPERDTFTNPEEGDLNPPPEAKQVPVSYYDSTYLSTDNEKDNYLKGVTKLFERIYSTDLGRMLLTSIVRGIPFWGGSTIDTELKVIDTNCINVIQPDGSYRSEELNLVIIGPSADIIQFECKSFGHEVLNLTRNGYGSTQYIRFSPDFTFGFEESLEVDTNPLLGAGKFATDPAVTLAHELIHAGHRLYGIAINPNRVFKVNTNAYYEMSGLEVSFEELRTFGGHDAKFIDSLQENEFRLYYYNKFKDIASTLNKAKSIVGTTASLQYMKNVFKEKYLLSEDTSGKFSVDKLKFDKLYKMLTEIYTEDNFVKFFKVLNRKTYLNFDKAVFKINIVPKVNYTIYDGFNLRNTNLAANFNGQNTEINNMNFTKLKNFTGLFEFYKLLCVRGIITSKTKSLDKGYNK

[4] = biological target: Botulinum neurotoxin type A (Clostridium botulinum (strain Hall / ATCC 3502 / NCTC 13319 / Type A)) (UniProt P0DPI1); assay: (§2) Inhibition of Clostridium botulinum A Hall BoNT LC/A in human induced pluripotent stem cell-derived neurons assessed as inhibition of intracellular SNAP-25 cleavage after 8 hrs by Western blot analysis; type: cell-based; details: Clostridium botulinum A str. Hall
[5] = biological target: Botulinum neurotoxin type A (Clostridium botulinum (strain Hall / ATCC 3502 / NCTC 13319 / Type A), UniProt P0DPI1); assay: as §2; type: cell-based, Clostridium botulinum A str. Hall; details: for pEC50: read-out: EC50
Sequence of Botulinum neurotoxin type A (P0DPI1 2-448 limits assumed): as above

[6] = biological target: Botulinum neurotoxin type A (Clostridium botulinum (strain Hall / ATCC 3502 / NCTC 13319 / Type A)) (UniProt P0DPI1); assay: Inhibition of Clostridium botulinum A Hall BoNT LC/A in human induced pluripotent stem cell-derived neurons assessed as inhibition of intracellular SNAP-25 cleavage at 25 uM after 8 hrs by Western blot analysis relative to control; type: cell-based; details: Clostridium botulinum A str. Hall
[7] = Cytotoxicity against human induced pluripotent stem cell-derived neurons assessed as SNAP-25 level at 25 uM after 8 hrs by Western blot analysis; details: induced pluripotent stem cell-derived neuron
[8] = Cellular uptake in golgi apparatus of mouse Neuro2a cell assessed as release of AMC and 1-adamantylacetohydroxamic acid at 50 uM after 3 hrs by Alexa Fluor 488-conjugated wheat germ agglutinin/TOTO-3 staining-based laser scanning confocal microscopic analysis; type: ADME
[9] = Prodrug conversion in mouse Neuro2a cells assessed as release of AMC and 1-adamantylacetohydroxamic acid at 50 uM after 3 hrs by Alexa Fluor 488-conjugated wheat germ agglutinin/TOTO-3 staining-based laser scanning confocal microscopic analysis; type: ADME, cell-based; details: n2a

O=C(CC12CC3CC(CC(C3)C1)C2)NOC(=O)NCc1ccccc1
t1/2 [1]: 14.6 h | t1/2 [2]: 17.6 h | inhibition [3]: Active | inhibition [4]: Dose-dependent effect | pEC50 [5]: 4.70 | inhibition [6]: 50%

CC(C)(C)NC(=O)ONC(=O)CC12CC3CC(CC(C3)C1)C2
t1/2 [2]: 72 h | EC50 [5]: ND(toxic)

O=C(CC12CC3CC(CC(C3)C1)C2)NOC(=O)N1CCOCC1
t1/2 [1]: 33 h | t1/2 [2]: 48 h | pEC50 [5]: 4.43

O=C(CC12CC3CC(CC(C3)C1)C2)NOC(=O)Nc1ccccc1
t1/2 [1]: 0.76 h | t1/2 [2]: 1.1 h | pEC50 [5]: < 4.00

CCNC(=O)ONC(=O)CC12CC3CC(CC(C3)C1)C2
t1/2 [1]: 15.1 h | t1/2 [2]: 27.6 h | pEC50 [5]: < 4.00

O=C(CC12CC3CC(CC(C3)C1)C2)N(O)C(=O)NCc1ccccc1
Activity [7]: Toxic

O=C(CC12CC3CC(CC(C3)C1)C2)NOC(=O)Nc1ccc(F)cc1
t1/2 [1]: 0.62 h | t1/2 [2]: 0.9 h | pEC50 [5]: < 4.00

COc1ccc(NC(=O)ONC(=O)CC23CC4CC(CC(C4)C2)C3)cc1
t1/2 [1]: 0.85 h | t1/2 [2]: 1.1 h | pEC50 [5]: < 4.00

COc1ccc(CNC(=O)ONC(=O)CC23CC4CC(CC(C4)C2)C3)cc1
t1/2 [1]: 11.2 h | t1/2 [2]: 14 h | pEC50 [5]: 4.38

O=C(CC12CC3CC(CC(C3)C1)C2)NOC(=O)NCc1ccc(F)cc1
t1/2 [1]: 11.5 h | t1/2 [2]: 11.5 h | pEC50 [5]: 4.57

CN(C)C(=O)ONC(=O)CC12CC3CC(CC(C3)C1)C2
t1/2 [1]: 61 h | t1/2 [2]: 149 h | pEC50 [5]: < 4.00

CC1(C)ON=C(CC23CC4CC(CC(C4)C2)C3)O1
t1/2 [1]: 10.2 h | t1/2 [2]: 3.3 h | pEC50 [5]: < 4.00

Cc1cc(=O)oc2cc(NC(=O)ONC(=O)CC34CC5CC(CC(C5)C3)C4)ccc12
Drug uptake [8]: Active | Drug metabolism [9]: Active | half-life at up to 100 µM ([1]; culture media): 4.5 h | inhibition [4]: Active

COCCN(CCOC)C(=O)ONC(=O)CC12CC3CC(CC(C3)C1)C2
t1/2 [1]: 48 h | t1/2 [2]: 164 h | pEC50 [5]: < 4.00

COc1cc(NC(=O)ONC(=O)CC23CC4CC(CC(C4)C2)C3)cc(OC)c1
t1/2 [1]: 1.6 h | t1/2 [2]: 1.2 h | pEC50 [5]: < 4.00
